Test results taken from ChEMBL document CHEMBL3232807, “Genomics-guided discovery of endophenazines from Kitasatospora sp. HKI 714” (2014).
Converted amounts (≈) assume the structure as drawn.

What was measured:
Format in all cases: functional
Staphylococcus aureus = assay: Antimicrobial activity against methicillin-resistant Staphylococcus aureus SG 511 by broth dilution method
Outline: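 MIC was determined by broth dilution following NCCLS guidelines, using S. aureus SG 511 (MRSA).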

Mycolicibacterium vaccae = assay: Antimicrobial activity against Mycobacterium vaccae IMET 10670 by broth dilution method
Outline: (§1)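 MIC was determined by broth dilution following the NCCLS standard method.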

[1] = system: Mycolicibacterium fortuitum; assay: Antimicrobial activity against Mycobacterium fortuitum IMET 10667 by broth dilution method; outline: as §1
[2] = system: Mycolicibacterium smegmatis; assay: Antimicrobial activity against Mycobacterium smegmatis SG 987 by broth dilution method; outline: as §1
Mycolicibacterium aurum = assay: Antimicrobial activity against Mycobacterium aurum SB 66 by broth dilution method; outline: as §1
[3] = system: Mycobacterium avium complex sp.; assay: Antimicrobial activity against Mycobacterium avium complex by BACTEC radiometric assay
[4] = system: Mycobacterium tuberculosis; assay: Antimicrobial activity against Mycobacterium tuberculosis by BACTEC radiometric assay

Q: Which results are given for `CC(C)(O)/C=C/c1cccc2nc3cccc(C(=O)O)c3nc12`?
A: MIC (Staphylococcus aureus): 100 µg/mL (≈ 324 µM); MIC (Mycolicibacterium vaccae): 25 µg/mL (≈ 81.1 µM); MIC [1]: 25 µg/mL (≈ 81.1 µM); MIC [2]: 50 µg/mL (≈ 162 µM); MIC (Mycolicibacterium aurum): 25 µg/mL (≈ 81.1 µM)

Q: What does the source list for `O=C(O)c1cccc2nc3ccccc3nc12` [PHENAZINE-1-CARBOXYLIC ACID]?
A: MIC (Staphylococcus aureus): 100 µg/mL (≈ 446 µM); MIC (Mycolicibacterium vaccae): 25 µg/mL (≈ 111 µM); MIC [1]: 50 µg/mL (≈ 223 µM); MIC [2]: 50 µg/mL (≈ 223 µM); MIC (Mycolicibacterium aurum): 50 µg/mL (≈ 223 µM)

Q: What does the source list for `O=C(O)c1cn(C2CC2)c2cc(N3CCNCC3)c(F)cc2c1=O` [CIPROFLOXACIN]?
A: MIC (Staphylococcus aureus): 12.5 µg/mL (≈ 37.7 µM); MIC (Mycolicibacterium vaccae): 0.1 µg/mL (≈ 0.302 µM); MIC [1]: 0.1 µg/mL (≈ 0.302 µM); MIC [2]: 0.78 µg/mL (≈ 2.35 µM); MIC (Mycolicibacterium aurum): 0.1 µg/mL (≈ 0.302 µM)

Q: Which MIC (Staphylococcus aureus) does the source give for `O=C(O)c1cccc2c1Nc1ccccc1N2C(=O)CO` here?
A: 100 µg/mL (≈ 352 µM)

Q: What about the MIC (Mycolicibacterium vaccae) of the same compound?
A: 25 µg/mL (≈ 87.9 µM)

Q: And the MIC [1]?
A: 50 µg/mL (≈ 176 µM)

Q: And the MIC [2]?
A: 50 µg/mL (≈ 176 µM)

Q: And the MIC (Mycolicibacterium aurum)?
A: 50 µg/mL (≈ 176 µM)

Q: With `C/C(=C\Cc1cccc2nc3cccc(C(=O)O)c3nc12)CO` as the compound, how does the MIC (Staphylococcus aureus) read?
A: 100 µg/mL (≈ 324 µM)

Q: And the MIC (Mycolicibacterium vaccae)?
A: 25 µg/mL (≈ 81.1 µM)

Q: And the MIC [1]?
A: 25 µg/mL (≈ 81.1 µM)

Q: And the MIC [2]?
A: 50 µg/mL (≈ 162 µM)

Q: What about the MIC (Mycolicibacterium aurum) of the same compound?
A: 25 µg/mL (≈ 81.1 µM)

Q: For `CC(C)/N=c1\cc2n(-c3ccc(Cl)cc3)c3ccccc3nc-2cc1Nc1ccc(Cl)cc1` [CLOFAZIMINE], which MIC [3] is on record?
A: 0.12 µg/mL (≈ 0.253 µM)

Q: What about the MIC [4] of the same compound?
A: 0.12 µg/mL (≈ 0.253 µM)
